In PubChem BioAssay AID651753 (Broad Institute, 2012):
“And” between values parts separate entries of the source, which are not always exact repeats. Equal entries are not always repeated. The source made the active and inactive calls.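 The calls were made as follows: active = falling-signal curve whose AC50 is no more than twice the top valid dose; inconclusive = flat fit with moderate inhibition, or poor fit; inactive = the rest.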

Columns and labels:
[1] = test system: SK-MEL-5 TRPM1-promoter luciferase, luminescence, 24 h; experiment: inhibitors of MITF-driven TRPM1 promoter activity, dose response, cell-based, SK-MEL-5, luciferase, dry powder, set 10 (AID 651753)
In short: (§1)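 Signal: Steady-Glo luminescence, 5 min at room temperature; Assay system: TRPM1-promoter luciferase SK-MEL-5 melanoma cells; Medium: DMEM lacking phenol red, plus 10% heat-inactivated FBS; Timing: compound addition one day post-seeding, then 24 h exposure at 37 °C.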

[2] = as above; details: SK-MEL-5 TRPM1-promoter luciferase, luminescence, 24 h; at 35 µM (top of the series)
In short: as §1

| Compound | AC50 [1] | activity change, negative = inhibition [2] |
| --- | --- | --- |
| O=C1C(Nc2ccc(Cl)cc2)=C(N2CCCC2)C(=O)c2ccccc21 | > 70 µM (inactive) | – |
| CCN1CCN(C2=C(Nc3ccc(F)cc3F)C(=O)c3ccccc3C2=O)CC1 | 11.4 µM | – |
| NS(=O)(=O)c1ccc(NC2=CC(=O)c3ccccc3C2=O)cc1 | 0.651 µM and 0.229 µM | – |
| O=C1C=C(Nc2ccccc2)C(=O)c2ccccc21 | 3.89 µM | – |
| COC1=C(NS(=O)(=O)c2ccccc2)C(=O)c2ccccc2C1=O | 8.13 µM | – |
| CN1CCN(C2=C(Nc3ccc(F)cc3F)C(=O)c3ccccc3C2=O)CC1 | 13.1 µM | – |
| O=C1C(Nc2cccc(Cl)c2)=C(N2CCCC2)C(=O)c2ccccc21 | > 70 µM (inactive) | – |
| NC1=CC(=O)c2ccccc2C1=O | 1.39 µM | – |
| Cc1ccc(NC2=CC(=O)c3ccccc3C2=O)cc1 | 3.13 µM | 76.9% (inactive) |
| CC(C)N1CCN(C2=C(Nc3ccc(F)cc3)C(=O)c3ccccc3C2=O)CC1 | 29.2 µM | – |
| O=C(NC1=C(N2CCN(c3ccccc3)CC2)C(=O)c2ccccc2C1=O)c1ccccc1 | > 70 µM (inactive) | – |
| COc1ccc(NC2=C(N3CCCCC3)C(=O)c3ccccc3C2=O)cc1 | 17.2 µM | – |
| O=C1C(Nc2ccc(F)cc2)=C(N2CCCCC2)C(=O)c2ccccc21 | 18.5 µM | – |
| CC(C)N1CCN(C2=C(Nc3ccc(F)cc3F)C(=O)c3ccccc3C2=O)CC1 | 12.6 µM | – |
| O=C1C=C(Nc2ccc([N+](=O)[O-])c(C(F)(F)F)c2)C(=O)c2ccccc21 | 0.718 µM | – |
| O=C1C(Nc2ccc(Br)cc2)=C(N2CCCCC2)C(=O)c2ccccc21 | 19.2 µM | – |
